Results: ChEMBL document CHEMBL5576116, “Structural modification of the propyl linker of cjoc42 in combination with sulfonate ester and triazole replacements for enhanced gankyrin binding and anti-proliferative activity” (Bioorg Med Chem, 2024)
Activity calls are given as the source filed them. The rule behind the calls is not given here.

How the values were obtained:
HuH-6 [1] = assay: Antiproliferative activity against human HuH-6 cells incubated for 72 hrs by MTT assay; assay type: functional, cell-based; conditions: HuH-6, 72 h
Method in brief: (§1)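 Cells kept in DMEM with 10% FBS and 1% penicillin/streptomycin, seeded at 2.5 x 10^4 cells/well and left 24 h before drug. Exposed to increasing compound concentrations for 72 h at 37 °C, 5% CO2. MTT dye (5.4 mg/mL) added for 3 h at 37 °C, formazan dissolved in DMSO, A570 read. 6–8 replicates per treatment; IC50 from dose–response curves.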

[2] = Cytotoxicity against HEK293 cells; assay type: toxicity, cell-based; conditions: human; method in brief: as §1
HuH-6 [3] = assay: Induction of cell cycle arrest in human HuH-6 cells assessed as decrease in S phase cells at 3.3 uM incubated for 72 hrs PI/RNAase staining based flow cytometry analysis; assay type: functional
Method in brief: (§2)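 HuH6 cells treated 72 h with compound or vehicle (0.25% DMSO final), harvested in cold PBS, normalized, fixed in 70% ethanol at −20 °C overnight. Pellet stained with PI/RNase for 30 min at 37 °C, then analyzed by flow and imaging cytometry. Mean ± SD, n = 3; one-way ANOVA, P < 0.05 significant.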

HepG2 = assay: Antiproliferative activity against human HepG2 cells incubated for 72 hrs by MTT assay; assay type: functional, cell-based; conditions: HepG2, 72 h
Huh-7 = assay: Antiproliferative activity against human HuH-7 cells incubated for 72 hrs by MTT assay; assay type: functional, cell-based; conditions: Huh-7, 72 h; method in brief: as §1
HuH-6 [4] = assay: Induction of cell cycle arrest in human HuH-6 cells assessed as accumulation of cells at […] phase at 3.3 uM incubated for 72 hrs PI/RNAase staining based flow cytometry analysis; assay type: functional; method in brief: as §2
HuH-6 [5] = assay: Effect on gankyrin protein level in human HuH-6 cells at 0.82 to 3.3 uM incubated for 48 hrs by Western blotting analysis; assay type: functional, cell-based; conditions: dose 0.82-3.3 µM
Method in brief: (§3)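 HuH6 cells in 10 cm dishes exposed to varying compound concentrations or vehicle (0.25% DMSO final) for 48 h. Harvested in cold PBS, lysed in RIPA plus protease/phosphatase inhibitors for 60 min on ice. 15 μg protein on reducing SDS-PAGE, transferred to PVDF, immunoblotted for p53, Rb and gankyrin with cyclophilin as reference; ECL detection. Run in duplicate.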

Hep 3B2 = assay: Antiproliferative activity against human Hep3B cells incubated for 72 hrs by MTT assay; assay type: functional, cell-based
[6] = target: T1, 26S proteasome non-ATPase regulatory subunit 10 (Homo sapiens) (UniProt O75832); assay: Binding affinity to gankyrin in human HuH-6 cells assessed as thermal stability incubated for 5 hrs by CETSA; assay type: cell-based
T1 sequence (whole entry): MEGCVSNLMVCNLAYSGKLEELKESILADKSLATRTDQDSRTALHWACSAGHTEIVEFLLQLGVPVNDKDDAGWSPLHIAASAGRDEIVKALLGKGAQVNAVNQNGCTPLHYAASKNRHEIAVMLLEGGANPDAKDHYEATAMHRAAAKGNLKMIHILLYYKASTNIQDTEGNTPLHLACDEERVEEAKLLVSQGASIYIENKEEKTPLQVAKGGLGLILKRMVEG
Method in brief: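 HuH6 cells treated for 5 h with compound or vehicle, 0.25% DMSO final. Harvested cells split into six aliquots heated at 50, 53, 56, 59, 62 or 65 °C. Lysed in RIPA with protease/phosphatase inhibitors, 60 min on ice. 15 μg protein run on reducing SDS-PAGE, blotted to PVDF, probed for gankyrin with β-actin reference, ECL detection. Melt curve mean ± SD, n = 3.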

HuH-6 [7] = assay: Upregulation of Rb protein level in human HuH-6 cells at 0.82 to 3.3 uM incubated for 48 hrs by Western blotting analysis; assay type: functional, cell-based; conditions: dose 0.82-3.3 µM; method in brief: as §3
HuH-6 [8] = assay: Upregulation of p53 protein level in human HuH-6 cells at 0.82 to 3.3 uM incubated for 48 hrs by Western blotting analysis; assay type: functional, cell-based; conditions: dose 0.82-3.3 µM; method in brief: as §3

| Compound | IC50 (HuH-6 [1]) [µM] | also measured |
| --- | --- | --- |
| COC(=O)c1ccc(NC(=O)NS(=O)(=O)c2ccc(C)cc2)cc1 | > 50 |  |
| COC(=O)c1ccc(-n2cc(CCCCNC(=O)c3ccc(C)cc3)nn2)cc1 | 19.5 |  |
| COc1ccc(C(=O)NCCCNC(=O)c2ccc(-c3ccccc3)cc2)cc1 | 2.4 | IC50 [2]: 3.3 µM |
| COC(=O)c1ccc(-n2cc(CCCCOS(=O)(=O)c3ccc(C)cc3)nn2)cc1 | > 50 |  |
| Cc1ccc(CNC(=O)Nc2ccc(C)cc2)cc1 | > 50 |  |
| Cc1ccc(C(=O)NCCCNC(=O)c2ccc(-c3ccccc3)cc2)cc1 | 20.3 |  |
| COC(=O)c1ccc(NC(=O)CCCCC(=O)Nc2ccc(C(=O)OC)cc2)cc1 | > 50 |  |
| Cc1ccc(NC(=O)CCCC(=O)Nc2ccc(C)cc2)cc1 | > 50 |  |
| COC(=O)c1ccc(CNC(=O)Nc2ccc(C)cc2)cc1 | > 50 |  |
| Cc1ccc(C(=O)NCCCNC(=O)c2ccc(C)cc2)cc1 | > 50 |  |
| COC(=O)c1ccc(C(=O)NCCCCNC(=O)c2ccc(C(=O)OC)cc2)cc1 | > 50 |  |
| COC(=O)c1ccc(NC(=O)CC(=O)Nc2ccc(C(=O)OC)cc2)cc1 | > 50 |  |
| COC(=O)c1ccc(NC(=O)CCC(=O)Nc2ccc(-c3ccccc3)cc2)cc1 | > 50 |  |
| Cc1ccc(NC(=O)NS(=O)(=O)c2ccc(C)cc2)cc1 | > 50 |  |
| Cc1ccc(C(=O)NCCCCNC(=O)c2ccc(-c3ccccc3)cc2)cc1 | > 50 |  |
| COC(=O)c1ccc(C(=O)NCCCCNC(=O)c2ccc(C)cc2)cc1 | > 50 |  |
| Cc1ccc(NC(=O)CC(=O)Nc2ccc(C)cc2)cc1 | > 50 |  |
| COc1ccc(CNC(=O)NS(=O)(=O)c2ccc(C)cc2)cc1 | > 50 |  |
| Cc1ccc(CNC(=O)NS(=O)(=O)c2ccc(C)cc2)cc1 | > 50 |  |
| COC(=O)c1ccc(C(=O)NCCCNC(=O)c2ccc(-c3ccccc3)cc2)cc1 | > 50 |  |
| Cc1ccc(NC(=O)Nc2ccc(C)cc2)cc1 | > 50 |  |

| Compound | IC50 (HuH-6 [1]) [µM] | also measured |
| --- | --- | --- |
| COC(=O)c1ccc(C(=O)NCCCNC(=O)c2ccc(C)cc2)cc1 | > 50 |  |
| Cc1ccc(C(=O)NCCNC(=O)c2ccc(C)cc2)cc1 | 30.2 |  |
| O=C(NCCCCNC(=O)c1ccc(C(F)(F)F)cc1)c1ccc(-c2ccccc2)cc1 | > 50 |  |
| COc1ccc(CNC(=O)Nc2ccc(C)cc2)cc1 | > 50 |  |
| COC(=O)c1ccc(NC(=O)Nc2ccc(C)cc2)cc1 | 38.8 |  |
| COC(=O)c1ccc(NC(=O)CCC(=O)Nc2ccc(C(=O)OC)cc2)cc1 | 3.3 | Activity (HuH-6 [3]): Active; IC50 [2]: > 50 µM; IC50 (HepG2): 24 µM; IC50 (Huh-7): > 50 µM; Activity (HuH-6 [4]): Active; Activity (HuH-6 [5]): inactive; IC50 (Hep 3B2): > 50 µM; Activity [6]: Active; Activity (HuH-6 [7]): Active; Activity (HuH-6 [8]): Active |
| COC(=O)c1ccc(NC(=O)CCCC(=O)Nc2ccc(C(=O)OC)cc2)cc1 | 14.1 |  |
| COC(=O)c1ccc(-n2cc(CCCOS(=O)(=O)c3ccc(C)cc3)nn2)cc1 | > 50 |  |
| Cc1ccc(NC(=O)CCC(=O)Nc2ccc(C)cc2)cc1 | > 50 |  |
| COC(=O)c1ccc(C(=O)NCCNC(=O)c2ccc(C)cc2)cc1 | 31 |  |
| COC(=O)c1ccc(-n2cc(CCNC(=O)c3ccc(C)cc3)nn2)cc1 | > 50 |  |
| COC(=O)c1ccc(CNC(=O)NS(=O)(=O)c2ccc(C)cc2)cc1 | > 50 |  |
| O=C(NCCCNC(=O)c1ccc(C(F)(F)F)cc1)c1ccc(-c2ccccc2)cc1 | > 50 |  |
| Cc1ccc(C(=O)NCCCCNC(=O)c2ccc(C)cc2)cc1 | > 50 |  |
| COC(=O)c1ccc(C(=O)NCCCNC(=O)c2ccc(C(=O)OC)cc2)cc1 | 19.8 | IC50 [2]: > 50 µM |
| COC(=O)c1ccc(-n2cc(CCOS(=O)(=O)c3ccc(C)cc3)nn2)cc1 | > 50 |  |
| COC(=O)c1ccc(-n2cc(CNC(=O)c3ccc(C)cc3)nn2)cc1 | > 50 |  |
| COC(=O)c1ccc(C(=O)NCCNC(=O)c2ccc(C(=O)OC)cc2)cc1 | > 50 |  |
| COC(=O)c1ccc(NC(=O)CCCCC(=O)Nc2ccc(C)cc2)cc1 | > 50 |  |
| COC(=O)c1ccc(C(=O)NCCCCNC(=O)c2ccc(-c3ccccc3)cc2)cc1 | > 50 |  |
| Cc1ccc(NC(=O)CCCCC(=O)Nc2ccc(C)cc2)cc1 | > 50 |  |
